Results as given in ChEMBL document CHEMBL4680175, “Sulfonamide-based ring-fused analogues for CAN508 as novel carbonic anhydrase inhibitors endowed with antitumor activity: Design, synthesis, and in vitro biological evaluation” (Eur J Med Chem, 2020).
The source made the active and inactive calls. The calls are words filed in the database; no cut-off is given here.

What was measured:
[1] = test system: PC-3; assay: Antitumor activity against human PC-3 cells assessed as cell growth inhibition at 10 uM incubated for 48 hrs by sulforhodamine B assay; format: functional; conditions: read-out: GI
Outline: (§1)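 NCI Drug Evaluation Branch protocol: primary single-dose screen at 10 μM across a 57-line human cancer panel. Drug exposure is 48 h. Cell growth and viability are read by sulforhodamine B assay. Data are given as a mean graph of percent growth of treated cells and reported as percentage growth inhibition (GI%).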

[2] = molecular target: Carbonic anhydrase 9 (Homo sapiens, UniProt Q16790); assay: Inhibition of recombinant human carbonic anhydrase 9 preincubated with enzyme for 15 mins by phenol red dye based stopped flow CO2 hydrase assay
[3] = test system: NCI-H226; assay: Antitumor activity against human NCI-H226 assessed as cell growth inhibition at 10 uM incubated for 48 hrs by sulforhodamine B assay; format: functional; conditions: read-out: GI; outline: as §1
[4] = test system: NCI-H522; assay: Antitumor activity against human NCI-H522 cells assessed as cell growth inhibition at 10 uM incubated for 48 hrs by sulforhodamine B assay; format: functional; conditions: read-out: GI; outline: as §1
[5] = test system: T47D; assay: Antitumor activity against human T-47D cells assessed as cell growth inhibition at 10 uM incubated for 48 hrs by sulforhodamine B assay; format: functional; conditions: read-out: GI
Outline: (§2)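 NCI one-dose screen: 57-cell-line panel exposed at 10 μM for 48 h, Drug Evaluation Branch protocol. Growth and viability read by sulforhodamine B; data given as percent growth inhibition from the mean-graph of percent growth of treated cells.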

[6] = test system: LOX IMVI; assay: Antitumor activity against human LOX IMVI cells assessed as cell growth inhibition at 10 uM incubated for 48 hrs by sulforhodamine B assay; format: functional; conditions: read-out: GI; outline: as §1
[7] = test system: KM12; assay: Antitumor activity against human KM12 cells assessed as cell growth inhibition at 10 uM incubated for 48 hrs by sulforhodamine B assay; format: functional; conditions: read-out: GI; outline: as §1
[8] = test system: SK-MEL-2; assay: Antitumor activity against human SK-MEL-2 cells assessed as cell growth inhibition at 10 uM incubated for 48 hrs by sulforhodamine B assay; format: functional; conditions: read-out: GI; outline: as §1
[9] = test system: K562; assay: Antitumor activity against human K562 cells assessed as cell growth inhibition at 10 uM incubated for 48 hrs by sulforhodamine B assay; format: functional; conditions: read-out: GI; outline: as §1
[10] = test system: SF-539; assay: Antitumor activity against human SF539 cells assessed as cell growth inhibition at 10 uM incubated for 48 hrs by sulforhodamine B assay; format: functional; conditions: read-out: GI; outline: as §1
[11] = test system: UO-31; assay: Antitumor activity against human UO-31 cells assessed as cell growth inhibition at 10 uM incubated for 48 hrs by sulforhodamine B assay; format: functional; conditions: read-out: GI; outline: as §2
[12] = test system: CCRF-CEM; assay: Antitumor activity against human CCRF-CEM cells assessed as cell growth inhibition at 10 uM incubated for 48 hrs by sulforhodamine B assay; format: functional; conditions: read-out: GI; outline: as §1
[13] = test system: SK-MEL-5; assay: Antitumor activity against human SK-MEL-5 cells assessed as cell growth inhibition at 10 uM incubated for 48 hrs by sulforhodamine B assay; format: functional; conditions: read-out: GI; outline: as §1
[14] = test system: SNB-75; assay: Antitumor activity against human SNB-75 cells assessed as cell growth inhibition at 10 uM incubated for 48 hrs by sulforhodamine B assay; format: functional; conditions: read-out: GI; outline: as §2
[15] = test system: HCT-116; assay: Antitumor activity against human HCT116 cells assessed as cell growth inhibition at 10 uM incubated for 48 hrs by sulforhodamine B assay; format: functional; conditions: read-out: GI; outline: as §1
[16] = test system: HOP-62; assay: Antitumor activity against human HOP62 cells assessed as cell growth inhibition at 10 uM incubated for 48 hrs by sulforhodamine B assay; format: functional; conditions: read-out: GI; outline: as §1
[17] = molecular target: CDK9/cyclin T1 (Homo sapiens, UniProt P50750); assay: Inhibition of human full-length N-terminal GST/His6-tagged CDK9 (1 to 372 residues)/His6-tagged Cyclin-T1 (1 to 726 residues) expressed in sf9 cells using (YSPTSPS)2KK peptide as substrate in presence of [gamma33P]ATP
[18] = test system: SN12C; assay: Antitumor activity against human SN12C cells assessed as cell growth inhibition at 10 uM incubated for 48 hrs by sulforhodamine B assay; format: functional; conditions: read-out: GI; outline: as §1
[19] = test system: OVCAR-3; assay: Antitumor activity against human OVCAR-3 cells assessed as cell growth inhibition at 10 uM incubated for 48 hrs by sulforhodamine B assay; format: functional; conditions: read-out: GI; outline: as §1
[20] = molecular target: Carbonic anhydrase 2 (Homo sapiens, UniProt P00918); assay: Inhibition of recombinant human carbonic anhydrase 2 preincubated with enzyme for 15 mins by phenol red dye based stopped flow CO2 hydrase assay
[21] = test system: NCI/ADR-RES; assay: Antitumor activity against human NCI/ADR-RES cells assessed as cell growth inhibition at 10 uM incubated for 48 hrs by sulforhodamine B assay; format: functional, cell-based; outline: as §1
[22] = test system: NCI-H322M; assay: Antitumor activity against human NCI-H322M cells assessed as cell growth inhibition at 10 uM incubated for 48 hrs by sulforhodamine B assay; format: functional; conditions: read-out: GI; outline: as §1
[23] = test system: RXF 393; assay: Antitumor activity against human RXF 393 cells assessed as cell growth inhibition at 10 uM incubated for 48 hrs by sulforhodamine B assay; format: functional; conditions: read-out: GI; outline: as §1
[24] = molecular target: Cyclin-dependent kinase 2/cyclin E1 (Homo sapiens, UniProt P24941); assay: Inhibition of CDK2/cyclin E (unknown origin) expressed in baculovirus infected Sf21 insect cells using histone H1 as substrate in presence of [gamma33P]ATP
[25] = molecular target: Carbonic anhydrase 1 (Homo sapiens, UniProt P00915); assay: Inhibition of recombinant human carbonic anhydrase 1 preincubated with enzyme for 15 mins by phenol red dye based stopped flow CO2 hydrase assay
[26] = test system: U-251; assay: Antitumor activity against human U251 cells assessed as cell growth inhibition at 10 uM incubated for 48 hrs by sulforhodamine B assay; format: functional; conditions: read-out: GI; outline: as §2
[27] = test system: IGROV-1; assay: Antitumor activity against human IGROV1 cells assessed as cell growth inhibition at 10 uM incubated for 48 hrs by sulforhodamine B assay; format: functional; conditions: read-out: GI; outline: as §1
[28] = test system: MDA-MB-231; assay: Antitumor activity against human MDA-MB-231/ATCC cells assessed as cell growth inhibition at 10 uM incubated for 48 hrs by sulforhodamine B assay; format: functional; conditions: read-out: GI; outline: as §1
[29] = test system: RPMI-8226; assay: Antitumor activity against human RPMI8226 cells assessed as cell growth inhibition at 10 uM incubated for 48 hrs by sulforhodamine B assay; format: functional; conditions: read-out: GI; outline: as §1
[30] = test system: MCF7; assay: Antitumor activity against human MCF7 cells assessed as cell growth inhibition at 10 uM incubated for 48 hrs by sulforhodamine B assay; format: functional; conditions: read-out: GI; outline: as §1
[31] = test system: MOLT-4; assay: Antitumor activity against human MOLT4 cells assessed as cell growth inhibition at 10 uM incubated for 48 hrs by sulforhodamine B assay; format: functional; conditions: read-out: GI; outline: as §1
[32] = test system: OVCAR-8; assay: Antitumor activity against human OVCAR-8 cells assessed as cell growth inhibition at 10 uM incubated for 48 hrs by sulforhodamine B assay; format: functional; conditions: read-out: GI; outline: as §1
[33] = test system: MDA-MB-468; assay: Antitumor activity against human MDA-MB-468 cells assessed as cell growth inhibition at 10 uM incubated for 48 hrs by sulforhodamine B assay; format: functional; conditions: read-out: GI; outline: as §1
[34] = test system: HOP-92; assay: Antitumor activity against human HOP92 cells assessed as cell growth inhibition at 10 uM incubated for 48 hrs by sulforhodamine B assay; format: functional; conditions: read-out: GI; outline: as §1
[35] = test system: SF-268; assay: Antitumor activity against human SF268 cells assessed as cell growth inhibition at 10 uM incubated for 48 hrs by sulforhodamine B assay; format: functional; conditions: read-out: GI; outline: as §1
[36] = test system: CAKI-1; assay: Antitumor activity against human CAKI-1 cells assessed as cell growth inhibition at 10 uM incubated for 48 hrs by sulforhodamine B assay; format: functional; conditions: read-out: GI; outline: as §1
[37] = test system: NCI-H460; assay: Antitumor activity against human NCI-H460 cells assessed as cell growth inhibition at 10 uM incubated for 48 hrs by sulforhodamine B assay; format: functional; conditions: read-out: GI; outline: as §1
[38] = test system: BT-549; assay: Antitumor activity against human BT-549 cells assessed as cell growth inhibition at 10 uM incubated for 48 hrs by sulforhodamine B assay; format: functional; conditions: read-out: GI; outline: as §1

CDK9/cyclin T1, sequence (O60563 whole entry, the tested form may be a part): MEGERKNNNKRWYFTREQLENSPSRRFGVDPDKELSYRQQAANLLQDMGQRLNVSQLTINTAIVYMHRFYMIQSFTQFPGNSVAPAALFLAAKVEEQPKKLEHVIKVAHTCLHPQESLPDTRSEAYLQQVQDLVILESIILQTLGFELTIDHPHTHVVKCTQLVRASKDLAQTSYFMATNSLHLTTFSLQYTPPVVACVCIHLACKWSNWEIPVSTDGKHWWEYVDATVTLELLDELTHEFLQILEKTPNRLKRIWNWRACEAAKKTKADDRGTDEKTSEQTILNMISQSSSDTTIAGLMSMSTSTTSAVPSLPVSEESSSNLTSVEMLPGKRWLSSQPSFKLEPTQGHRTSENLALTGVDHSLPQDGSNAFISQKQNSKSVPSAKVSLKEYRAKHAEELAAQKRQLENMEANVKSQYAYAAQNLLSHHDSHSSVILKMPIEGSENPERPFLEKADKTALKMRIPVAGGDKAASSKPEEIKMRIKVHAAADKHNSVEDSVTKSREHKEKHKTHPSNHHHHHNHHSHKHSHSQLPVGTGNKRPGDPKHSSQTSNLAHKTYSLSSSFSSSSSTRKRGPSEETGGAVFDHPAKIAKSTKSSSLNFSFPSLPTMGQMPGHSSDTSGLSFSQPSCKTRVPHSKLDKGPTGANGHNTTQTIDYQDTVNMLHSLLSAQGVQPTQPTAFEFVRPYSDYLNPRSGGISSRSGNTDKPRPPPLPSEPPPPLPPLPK
CDK9/cyclin T1, sequence (P50750 whole entry, the tested form may be a part): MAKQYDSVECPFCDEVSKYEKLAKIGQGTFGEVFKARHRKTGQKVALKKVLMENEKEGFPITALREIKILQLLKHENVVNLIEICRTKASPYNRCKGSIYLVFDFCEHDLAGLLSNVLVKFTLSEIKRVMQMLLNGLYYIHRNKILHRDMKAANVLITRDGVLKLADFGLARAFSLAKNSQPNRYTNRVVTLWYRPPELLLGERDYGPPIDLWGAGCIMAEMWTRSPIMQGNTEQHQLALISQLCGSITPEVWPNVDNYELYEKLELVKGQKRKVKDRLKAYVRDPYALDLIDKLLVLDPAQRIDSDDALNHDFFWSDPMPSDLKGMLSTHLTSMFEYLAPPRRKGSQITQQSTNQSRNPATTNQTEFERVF
Carbonic anhydrase 1, sequence (P00915 whole entry): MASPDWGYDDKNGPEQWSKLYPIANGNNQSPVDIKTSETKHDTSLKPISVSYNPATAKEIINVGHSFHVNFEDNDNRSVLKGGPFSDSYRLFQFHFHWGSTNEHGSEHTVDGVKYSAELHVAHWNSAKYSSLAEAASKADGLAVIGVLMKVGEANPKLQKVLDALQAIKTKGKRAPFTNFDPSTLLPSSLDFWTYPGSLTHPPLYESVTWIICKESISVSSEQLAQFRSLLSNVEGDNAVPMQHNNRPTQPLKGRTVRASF

SMILES | inhibition of growth at 10 µM [1] [%] | Ki [2] [nM] | inhibition of growth at 10 µM [4] [%] | inhibition of growth at 10 µM [5] [%] | inhibition of growth at 10 µM [6] [%] | inhibition of growth at 10 µM [7] [%] | inhibition of growth at 10 µM [8] [%] | inhibition of growth at 10 µM [9] [%] | inhibition of growth at 10 µM [10] [%] | inhibition of growth at 10 µM [11] [%] | inhibition of growth at 10 µM [12] [%] | inhibition of growth at 10 µM [13] [%] | inhibition of growth at 10 µM [14] [%] | inhibition of growth at 10 µM [15] [%] | inhibition of growth at 10 µM [16] [%] | IC50 [17] [nM] | inhibition of growth at 10 µM [18] [%] | inhibition of growth at 10 µM [19] [%] | Ki [20] [nM] | Activity [21] | also measured
N#Cc1c(-c2ccc(F)cc2)nc2c(/N=N/c3ccc(S(N)(=O)=O)cc3)c(N)nn2c1N | 29 | 8.8 | 32 | 48 | 28 | 53 | 25 | 33 | 28 | 38 | 51 | 31 | 33 | 24 | 21 | > 12500 | 24 | 20 | 399 | inactive | inhibition of growth at 10 µM [3]: 25%; inhibition of growth at 10 µM [22]: 21%; inhibition of growth at 10 µM [23]: 59%; IC50 [24]: > 12500 nM; Ki [25]: 2440 nM; inhibition of growth at 10 µM [26]: 28%; inhibition of growth at 10 µM [27]: 36%; inhibition of growth at 10 µM [28]: 37%; inhibition of growth at 10 µM [29]: 60%; inhibition of growth at 10 µM [30]: 59%; inhibition of growth at 10 µM [31]: 62%; inhibition of growth at 10 µM [32]: 25%; inhibition of growth at 10 µM [33]: 71%; inhibition of growth at 10 µM [34]: 58%
Cc1ccc(-c2cn3nc(N)c(/N=N/c4ccc(S(N)(=O)=O)cc4)c3[nH]2)cc1 | 43 | 9.4 | 57 | 39 | 70 | 46 | 57 | 48 | 56 | 77 | 54 | 51 | 66 | 62 | 39 | > 12500 | 63 | 36 | 99.7 | inactive | inhibition of growth at 10 µM [35]: 49%; inhibition of growth at 10 µM [3]: 27%; inhibition of growth at 10 µM [22]: 69%; inhibition of growth at 10 µM [23]: 56%; IC50 [24]: 20300 nM; Ki [25]: 1200 nM; inhibition of growth at 10 µM [26]: 44%; inhibition of growth at 10 µM [27]: 80%; inhibition of growth at 10 µM [28]: 42%; inhibition of growth at 10 µM [36]: 86%; inhibition of growth at 10 µM [29]: 60%; inhibition of growth at 10 µM [31]: 55%; inhibition of growth at 10 µM [32]: 47%; inhibition of growth at 10 µM [37]: 67%; inhibition of growth at 10 µM [33]: 48%; inhibition of growth at 10 µM [34]: 35%; inhibition of growth at 10 µM [38]: 33%
Nc1nn2cc(-c3ccc(Br)cc3)[nH]c2c1/N=N/c1ccc(S(N)(=O)=O)cc1 | 39 | 44.9 | 55 | 46 | 64 | 39 | 53 | 38 | 42 | 74 | 45 | 45 | 64 | 62 | 37 | > 12500 | 58 | 27 | 49.3 | inactive | inhibition of growth at 10 µM [35]: 42%; inhibition of growth at 10 µM [22]: 65%; inhibition of growth at 10 µM [23]: 55%; IC50 [24]: > 12500 nM; Ki [25]: 1590 nM; inhibition of growth at 10 µM [26]: 38%; inhibition of growth at 10 µM [27]: 72%; inhibition of growth at 10 µM [28]: 43%; inhibition of growth at 10 µM [36]: 82%; inhibition of growth at 10 µM [29]: 55%; inhibition of growth at 10 µM [30]: 33%; inhibition of growth at 10 µM [31]: 42%; inhibition of growth at 10 µM [32]: 37%; inhibition of growth at 10 µM [37]: 62%; inhibition of growth at 10 µM [33]: 51%; inhibition of growth at 10 µM [34]: 29%; inhibition of growth at 10 µM [38]: 25%
